The source of these data is PubChem BioAssay AID1424 (The Scripps Research Institute Molecular Screening Center, 2008).

Screen size: about 220,000 compounds; about 390 (0.18%) were called active. Shown is part of a subset that was picked to be rich in actives. Unmarked numbers belong to inactive results.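 How the source made its calls: active means activation above its plate's cutoff, the mean activation of test wells on that plate plus 3 SD (cut at about 19% in these data); inactive means the rest.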

The experiment deals with transient receptor potential cation channel N1 (TRPN1/NompC), Danio rerio. The experiment in a line: TRPN1 activation via calcium influx – cell-based, HEK293, calcium fluorescence, zebrafish, primary screen (AID 1424).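 Further: 0% = DMSO alone and 100% = 87 µM carbachol.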 To be noted: HEK293 zebrafish TRPN1-YFP, Fluo-8 calcium fluorescence; at 3 µM; hits give high values; 100% = response to 87 µM carbachol. A digest of the protocol:
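System: zebrafish TRPN1-YFP in HEK293 cells / Dosing: 3 µM single point / Timing: dye loading 1 h at 37 °C, then 30 min room temperature / Signal: Fluo-8 calcium fluorescence, excitation 470-495 nm, emission 515-575 nm / Read-out basis: percent activation from peak over basal fluorescence ratio, control-normalized / Control set: high carbachol 87 µM, low DMSO alone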
For `Cc1ccc(CN(C)CC(=O)Nc2cccc([N+](=O)[O-])c2)o1`, the activation was -1.16%. The result for `CC(=O)Oc1ccccc1C(=O)Nc1ncc([N+](=O)[O-])s1` reads 22.2% (active); that for `O=C(NC(=O)N1CCSCC1)c1c(Cl)cccc1Cl`, 2.1%; that for `Cc1ccc(NC(=O)Nc2nnc(-c3ccncc3)s2)cc1`, 20.7% (active). Regarding `CC(=O)c1sc(NC(=O)C2=NN(c3ccccc3)C(=O)CC2)nc1C`, the activation was 0.7%. Turning to `O=C(O)CCC(=O)Nc1nc2ccc([N+](=O)[O-])cc2s1`, the activation is -0.08%. Regarding `CNC(=O)c1ccsc1NC(=O)c1ccc(S(=O)(=O)N2CCOCC2)cc1`, the activation is 2.83%. The result for `CC(=O)Nc1ccc(CN2CCN(Cc3ccc(F)c(F)c3)C(CCO)C2)cc1` (stereo unspecified) reads 2.06%; that for `CCC(C(=O)Nc1ccc(C(C)C)cc1)c1ccccc1` (stereo unspecified), 29% (active). In the case of `O=C(NCC(c1cccs1)N1CCOCC1)c1cc(-c2ccccn2)nc2ccccc12` (stereo unspecified), the activation is 1.98%. As to `O=C(COC(=O)c1ccc(F)cc1F)Nc1ncccn1`, the activation was -0.68%. For `CCOC(=O)CC1C(=O)NCCN1C(=O)COc1ccc(Br)cc1C` (stereo unspecified), the activation is -0.63%. The result for `COc1cc(/C=C(\C#N)c2nc3c(s2)CC(C)CC3)ccc1O` (stereo unspecified) reads 9.23%; that for `CC1CN(CCCOc2ccccc2-c2ccccc2)CC(C)O1` (stereo unspecified), -1.64%; that for `O=C(NCCc1c[nH]c2ccccc12)C(=O)NCC1CCCO1` (stereo unspecified), 0.46%.

For `O=C(Nc1nc2ccc([N+](=O)[O-])cc2s1)c1ccncc1`, the activation is 4.01%. The result for `Cc1cc(C)c2[nH]c(=O)c(CN(Cc3ccccc3)C(=S)NCCCN(C)C)cc2c1` reads -0.96%; that for `CN=C1C=C/C(=N/N=c2\ccn(O)cc2C)C=C1C`, -3.14%. Regarding `CCO/N=C(/C)c1c(O)cc(-c2ccccc2)n(-c2ccccc2)c1=O`, the activation was 0.61%. The result for `COc1ccc(C(=O)NC(=S)NNC(=O)CCc2ccccc2)cc1` reads 12%; that for `Cc1cc(C)n(C(=O)CCNC(=O)c2ccccc2Cl)n1`, 0.31%; that for `COc1ccc(OC)c(-c2c(=O)n(OCc3ccccc3Br)c3ccccc3[n+]2[O-])c1`, -1.72%.

As to `Cc1cccn2c(=O)c(/C=C3\SC(=S)N(CC(C)C)C3=O)c(NCCCOC(C)C)nc12`, the activation is 1.73%.

`O=C1CC(N2CCN(c3ccc(F)cc3)CC2)C(=O)N1c1ccccc1` (stereo unspecified): the activation was 0.96%. On to `COC(=O)c1ccc(NC(=O)c2ccccc2NS(=O)(=O)c2ccccc2)cc1`, for which the activation is 19.8% (active).

Regarding `CC(=O)OC(C)C[N+](C)(C)C` (stereo unspecified), the activation was 51% (active). Regarding `CC(=O)c1ccc(N2CCN(S(=O)(=O)c3c(C)[nH]c(=O)[nH]c3=O)CC2)cc1`, the activation was 0.25%.

With `CC(C)C(=O)Nc1cccc(NC(=S)NC(=O)C(c2ccccc2)c2ccccc2)c1`, the activation was 2.14%.

For the compound `Cc1ccc(N2C(=O)S/C(=C/c3cn(C)c4ccccc34)C2=O)cc1`, the activation was 1.3%. The result for `COc1ccccc1C1CC(=O)n2c(nc(-c3ccccc3)c2-c2ccccc2)S1` (stereo unspecified) reads -0.42%; that for `O=C(NNC(=S)NCc1ccco1)C(c1ccccc1)c1ccccc1`, -0.07%.

Take `Cc1ccccc1NC(=S)NNC(=O)c1cccc(Br)c1`: the activation was 2.03%. For `COc1ccc(-c2cn(-c3ccc(OC)cc3)c(=S)[nH]2)cc1`, the activation was -0.09%. With `CCOC(=O)/C(=N\Nc1ccccc1Cl)N(C)C1CCS(=O)(=O)C1` (stereo unspecified), the activation was -0.61%. For `CCOc1ccc(NC(=O)c2ccccc2NS(C)(=O)=O)cc1`, the activation was 0.2%.

In the case of `O=C(C1=C[C@H](c2ccc(C(F)(F)F)cc2)C[C@H](OCc2ccc(CO)cc2)O1)N1CCN(Cc2ccccc2)CC1`, the activation was -0.62%. The result for `C=C(C)CNC(=S)N/N=C/c1ccccc1OCC(=O)O` reads 1.26%. With `C=CCNC(=S)N1CCc2[nH]c3ccccc3c2C1`, the activation is 0.61%. The result for `Cc1cc2nc3c(=O)n(Cc4ccccc4)c(=O)[nH]c3nc2cc1N` reads 37.4% (active). The result for `CCn1c(Cc2ccccc2)nnc1SCC(=O)Nc1ccccc1` reads 0.58%.

As to `CSc1cccc(NC(=S)N(Cc2ccccc2)Cc2ccccn2)c1`, the activation was -0.2%.

Consider `O=C(N1CCCCC1)N1CCN(C(=O)N2CCCCC2)CC1`, for which the activation is 1.43%.

As for `CC(C)(C)C(=O)CSc1nc2ccccc2o1`, the activation was -0.66%. Consider `CC1=NN(c2cccc(Cl)c2)C(=O)C12CC(C)=C(C)CS2` (stereo unspecified), for which the activation was -0.78%. For `COC(=O)c1cc(NC(=O)Cc2ccccc2[N+](=O)[O-])ccc1Cl`, the activation was -1.23%. The result for `Cc1cccc(C)c1Nc1c(-c2ccccc2O)nc2ncccn12` reads 1.43%.
